The results in this text go back to ChEMBL document CHEMBL4017542, “Identification of a Novel 1,2,3,4-Tetrahydrobenzo[b][1,6]naphthyridine Analogue as a Potent Phosphodiesterase 5 Inhibitor with Improved Aqueous Solubility for the Treatment of Alzheimer's Disease” (J Med Chem, 2017).

≈ marks a conversion by molar mass, not a printed value. Calls of active or inactive are those of the source. The calls are words filed in the database; no cut-off is given here.

Data set [1] has as its system Mus musculus. In words: Elevation of cGMP levels in hippocampal slices of wild type C57Bl6 mouse at 3 mg/kg, ip administered for 30 mins followed by foot shock measured at 10 to 60 secs after shock by enzyme immunoassay relative to control. The class given is functional. The method in brief: (§1)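 Male and female C57Bl6 mice, 2-3 months old, 20-25 g, given i.p. drug or vehicle (2% DMSO & 2% Tween). Foot shock 30 min after dosing; killed by cervical dislocation and decapitation at 10 s, 1 min or 3 min. Hippocampi snap-frozen. cGMP measured by enzyme immunoassay in duplicate and normalised to BCA protein; n=3 per group; compared with vehicle.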

The nature of data set [2]: Kinetic solubility of compound in phosphate buffer after 18 hrs by turbidimetric method. The class given is physicochemical. The note with it: read-out: Kinetic_solubility. The method in brief: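 Compound serially diluted in DMSO at 100x final and diluted 100-fold into phosphate buffered saline. After 18 h at 37°C, turbidity read at 540 nm. Turbid if absorbance exceeded blank mean + 3 SD. Result is the highest concentration showing no turbidity.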

Data set [3] relates to Mus musculus. In words: Antialzheimer activity in 3 to 4 months old APP1/PS1 transgenic mouse assessed as effect on freezing at 3 mg/kg, ip administered daily for 3 weeks measured at age of 6 to 7 months by contextual fear memory test (reference value: 15%). The class given is functional. Summed up: (§2)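 Mice (APP/PS1 or wild-type) dosed 3 mg/kg i.p. daily for 3 weeks from age 3-4 months. Contextual fear learning scored 24 h after training as freezing (no movement except respiration) over 5 min in the training chamber. Mice tested at 3-4 months or at 6-7 months of age. Experiments blind; mean ± SEM.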

The subject of data set [4] is Liver. Put plainly: Half life in human liver microsomes at 1 uM measured up to 60 mins by LC-MS/MS analysis. It counts as ADME, microsome. The note with it: 1 h. The method in brief:
(§3)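 Liver microsomes incubated with test compound at 1 µM final, 37°C, after a 3 min preincubation without cofactor, alongside a testosterone control. Protein precipitated; samples analyzed by LC-MS/MS with electrospray. Peak area ratio to internal standard compared with time 0 to give % remaining. Half-life from single-phase exponential decay fit.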
(In general: Liver microsomes are a subcellular fraction often used to study metabolism.)

Data set [5] deals with Mus musculus. In words: Antialzheimer activity in 3 to 4 months old APP1/PS1 transgenic mouse assessed as effect on number of errors at 3 mg/kg, ip administered daily for 3 weeks measured at age of 6 to 7 months by 2 day radial arm water maze test (reference value: 2.5). The class given is functional.
Data set [6] deals with Mus musculus. Put plainly: Plasma half life in mouse at 25 mg/kg, ip measured at 0.25 hrs post dose by LC/MS analysis. The class given is ADME, organism-based. Conditions: in vivo. Summed up:
(§4)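 Mice given 25 mg/kg i.p., 3 animals per time point, sampled up to 2 h. Plasma taken from heparinized retro-orbital blood; brain homogenized in methanol. Both extracted with methanol plus internal standard and quantified by LC/MS against a standard curve. Half-life from single-phase exponential decay fit.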

Data set [7] has as its system Mus musculus. In words: Antialzheimer activity in APP1/PS1 transgenic mouse assessed as effect on number of errors at 3 mg/kg, ip administered daily for 3 weeks by 2 day radial arm water maze test (reference value: 3). The class given is functional.
The test system of data set [8] is Mus musculus. Put plainly: Antialzheimer activity in 3 to 4 months old APP1/PS1 transgenic mouse model assessed as long-term residual potentiation in hippocampal slices at 3 mg/kg, ip administered daily for 3 weeks measured at age of 6 to 7 months (reference value: 164.11 +/- 10.36%). The class given is functional.
For data set [9], the system named is Mus musculus. Put plainly: Elevation of cGMP levels in hippocampal slices of wild type C57Bl6 mouse at 10 mg/kg, ip administered for 30 mins followed by foot shock measured at 10 to 60 secs after shock by enzyme immunoassay relative to control. The class given is functional. The method in brief: as §1
In data set [10] the test system is Liver. Put plainly: Half life in mouse liver microsomes at 1 uM measured up to 60 mins by LC-MS/MS analysis. The class given is ADME, microsome. Conditions: 1 h. Summed up: as §3
Data set [11] has as its system Hippocampus. In words: Effect on long-term residual potentiation in wild type C57Bl6 mouse hippocampal slices at 50 nM administered via bath perfusion for 10 mins prior to tetanus measured at the last 5 mins of 2 hrs recording. It counts as ADME, tissue-based. Conditions: 0.05 µM. Summed up:
(§5)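 Acute hippocampal slices from 3–4 month old APP/PS1 transgenic mice or WT littermates. Slices received 50 nM compound or vehicle through bath perfusion for 10 min before tetanus. Residual potentiation was taken as the mean over the last 5 min of a 2 h recording. Experiments were blinded, values are SEM, and groups were compared by 2-way ANOVA for repeated measures.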

For data set [12], the system named is Mus musculus. In words: Toxicity in wild type C57Bl6 mouse assessed as effect on freezing at 3 mg/kg, ip administered daily for 3 weeks by contextual fear memory test. It counts as organism-based. The note with it: in vivo, 504 h. The method in brief: as §2
The subject of data set [13] is Mus musculus. In words: Elevation of cGMP levels in hippocampal slices of wild type C57Bl6 mouse at 3 to 10 mg/kg, ip administered for 30 mins followed by foot shock measured at 10 to 180 secs after shock by enzyme immunoassay. The class given is functional, organism-based. The method in brief:
(§6)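 2-3 month old male and female C57Bl6 mice (20-25 g) dosed i.p. at 3 or 10 mg/kg in 2% DMSO & 2% Tween, or vehicle alone. Foot shock given 30 min later. Killed 10 s, 1 min or 3 min after shock. Hippocampi snap frozen. cGMP measured by enzyme immunoassay in duplicate and normalized to BCA protein. n=3 per group.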

For data set [14], the system named is Mus musculus. In words: Toxicity in wild type C57Bl6 mouse assessed as effect on number of errors at 3 mg/kg, ip administered daily for 3 weeks by 2 day radial arm water maze test. It counts as organism-based. Conditions: in vivo. Summed up: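 Wild-type mice given 3 mg/kg i.p. daily for 3 weeks from age 3-4 months. Tested in 2-day radial arm water maze, with a hidden platform in one of 6 arms. Errors counted, averaged per mouse over blocks of 3 trials. Blind scoring; SEM.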

Data set [15] can be described thus: Drug level in mouse brain at 25 mg/kg, ip measured at 0.25 hrs post dose by LC/MS analysis. The class given is ADME, organism-based. The note with it: read-out: Drug uptake. Summed up:
as §4

In data set [16] the test system is Hippocampus. In words: Antialzheimer activity in […] transgenic mouse hippocampal slices assessed as long-term residual potentiation at 50 nM administered via bath perfusion for 10 mins prior to tetanus measured at the last 5 mins of 2 hrs recording (reference value: 137.90 +/- 10.83%). It counts as functional. The method in brief:
as §5

The test system of data set [17] is Mus musculus. Put plainly: Elevation of cGMP levels in hippocampal slices of wild type ip dosed C57Bl6 mouse administered for 30 mins followed by foot shock measured at 10 to 60 secs after shock by enzyme immunoassay. It counts as functional, organism-based. The method in brief:
as §6

Data set [18] deals with Mus musculus. Put plainly: Antialzheimer activity in APP1/PS1 transgenic mouse assessed as rescue contextual memory by measuring freezing at 3 mg/kg, ip administered daily for 3 weeks by contextual fear memory test (reference value: 15%). The class given is functional. The method in brief: as §2
For data set [19], the system named is Mus musculus. Put plainly: Elevation of cGMP levels in hippocampal slices of wild type C57Bl6 mouse at 10 mg/kg, ip administered for 30 mins followed by foot shock measured at 180 secs after shock by enzyme immunoassay relative to control. It counts as functional. Summed up:
as §1

Data set [20] in a line: Plasma concentration in mouse at 25 mg/kg, ip measured at 0.25 hrs post dose by LC/MS analysis. It counts as ADME, organism-based. Summed up: as §4
The target of data set [21] is cGMP-specific 3',5'-cyclic phosphodiesterase (Homo sapiens, UniProt O76074). In words: Inhibition of human recombinant PDE5A1 using FAM-labelled cGMP as substrate after 60 mins by fluorescence polarization assay. Summed up:
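Fluorescence polarization assay, room temperature, 60 min, with 100 nM FAM-cGMP and 0.1-0.45 ng PDE5 or 22.5-250 ng PDE6. Binding agent then added for 60 min; read at ex 485/em 528 nm. Duplicates at each concentration. Activity normalized to no-compound and no-enzyme controls; IC50 from sigmoidal dose-response fit.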
A general note: Fluorescence polarisation rises when a labelled molecule tumbles more slowly, as on binding a larger partner.

For data set [22], the species on record is Homo sapiens. Put plainly: Selectivity ratio of IC50 for human recombinant PDE6C to IC50 for human recombinant PDE5A1.
In data set [23] the target is Cone cGMP-specific 3',5'-cyclic phosphodiesterase subunit alpha' (Homo sapiens, UniProt P51160). Put plainly: Inhibition of human recombinant PDE6C using FAM-labelled cGMP as substrate after 60 mins by fluorescence polarization assay.
Chain of Cone cGMP-specific 3',5'-cyclic phosphodiesterase subunit alpha' (P51160 whole entry): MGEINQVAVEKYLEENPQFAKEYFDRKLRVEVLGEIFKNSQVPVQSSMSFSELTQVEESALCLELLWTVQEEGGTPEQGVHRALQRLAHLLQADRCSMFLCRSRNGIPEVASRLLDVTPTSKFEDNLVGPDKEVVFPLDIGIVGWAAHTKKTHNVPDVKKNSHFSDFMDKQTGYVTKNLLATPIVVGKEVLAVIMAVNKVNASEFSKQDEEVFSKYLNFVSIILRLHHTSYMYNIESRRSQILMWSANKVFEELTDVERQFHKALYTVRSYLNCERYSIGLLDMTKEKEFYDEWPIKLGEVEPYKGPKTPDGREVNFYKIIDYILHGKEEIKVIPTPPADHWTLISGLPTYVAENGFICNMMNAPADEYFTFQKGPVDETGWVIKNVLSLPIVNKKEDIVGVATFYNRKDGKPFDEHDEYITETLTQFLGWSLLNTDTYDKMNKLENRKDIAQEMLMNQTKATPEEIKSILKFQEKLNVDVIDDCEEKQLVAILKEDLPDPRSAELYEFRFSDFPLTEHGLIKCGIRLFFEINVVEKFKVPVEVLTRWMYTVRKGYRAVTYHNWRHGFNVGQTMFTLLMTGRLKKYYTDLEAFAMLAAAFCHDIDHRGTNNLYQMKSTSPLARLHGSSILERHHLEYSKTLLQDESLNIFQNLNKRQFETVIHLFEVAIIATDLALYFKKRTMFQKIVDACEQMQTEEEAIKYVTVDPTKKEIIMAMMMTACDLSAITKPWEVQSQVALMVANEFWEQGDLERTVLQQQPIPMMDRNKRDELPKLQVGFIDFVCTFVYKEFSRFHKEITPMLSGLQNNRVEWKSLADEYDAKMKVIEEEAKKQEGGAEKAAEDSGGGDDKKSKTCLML

Consider `COc1ccc(CNc2c3c(nc4ccc(C#N)cc24)CCN(C(C)=O)C3)cc1Cl`, for which the “fold change (FC)” value turned out to be 1.5 in data set [1], 1.7 in data set [9] and 1.3 in data set [19]. Besides, the solubility kinetic at 18 h in [2] is over 500 µM. Moreover, the Activity in data set [3] is 40%; in data set [5] it was 1; in data set [7] it was 1; in [8], 226.22%; in data set [11], “Non-Toxic”; in data set [12] it was 30%. Besides, the Activity result in data set [14] was “Non-Toxic”; in data set [16], 201.76%; in [17], “Dose-dependent effect”; in [18], 30%. Besides, the t1/2 came to 6 min in data set [4], 1.07 h in data set [6] and 3.2 min in data set [10]. Also, the outcome in data set [13] was Active. Moreover, the concentration at 0.25 h in data set [15] came out at 492 ng/g; in [20], 1570 ng/mL.

By IC50 is commonly meant the concentration that gives 50% inhibition. With `CC(=O)N1CCc2nc3ccc(C#N)cc3c(NCc3ccc(F)c(Cl)c3)c2C1`, the concentration for half-maximal inhibition (IC50) in data set [21] came to 1.5 nM.

For `CC(=O)N1CCc2nc3ccc(C#N)cc3c(NCc3ccnc(Cl)c3)c2C1`, the half-inhibitory concentration (IC50) in data set [21] was found to be 57 nM.

On to `COc1ccc2nc3c(c(NCc4ccc(OC)c(Cl)c4)c2c1)CN(C(C)=O)CC3`, for which the IC50 in [21] came out at 45.2 nM.

As to `COc1ccc(CNc2c(CO)cnc3c(C4CC4)cc(C#N)cc23)cc1Cl`, the solubility kinetic at 18 h in data set [2] is under 3.9 µM.

For `COc1ccc(CNc2c3c(nc4ccc(C#N)cc24)CCN(C)C3)cc1Cl`, the IC50 in [21] was 0.59 nM.

Take `COc1c(F)cc(CNc2c3c(nc4ccc(C#N)cc24)CCN(C(C)=O)C3)cc1Cl`: the IC50 in [21] turned out to be 0.32 nM.

With `COc1ccc(CNc2c3c(nc4ccc(Br)cc24)CCN(C(C)=O)C3)cc1Cl`, in [21], the half-inhibitory concentration (IC50) was 3.1 nM.

As to `CCN1CCc2nc3ccc(C#N)cc3c(NCc3ccc(OC)c(Cl)c3)c2C1`, the IC50 in data set [21] was found to be 0.19 nM.

For the molecule `CC(=O)N1CCc2nc3ccc(C#N)cc3c(NCc3ccc(OC(F)(F)F)c(Cl)c3)c2C1`, in data set [21], the half-inhibitory concentration (IC50) was found to be 337 nM.

For `CCN1Cc2nc3ccc(C#N)cc3c(NCc3ccc(OC)c(Cl)c3)c2C1=O`, in data set [2], the solubility kinetic at 18 h was found to be 3.1 µM (≈ 1.26 µg/mL). The Ratio IC50 in data set [22] turned out to be 100. Further, the IC50 in [23] was 6.6 nM.
